Measurements gathered from unrelated publications.
Compare with care: the assays were run in different laboratories.
Observed: cell growth or viability

Nc1c(C(=O)NCc2ccc(F)cc2)sc2nc(-c3ccccc3)ccc12
IC50 (HepG2; 72 h): > 100 µM

N=C(CC(O)c1cc2c(F)cc(F)cc2c2cc(C(F)(F)F)ccc12)Nc1cc(F)c(F)c(F)c1 (stereo not drawn)
IC50 (HepG2; neutral red; 24 h): 18.3 µM

N.N.[Cl][Pt][Cl]
inhibition (Ramos; ATP luminescence; 10 µM; 72 h): 100%

COc1ccc(-c2cc(C(F)(F)F)c3c(N)c(C(=O)NC4CC4)sc3n2)cc1
IC50 (HepG2; 72 h): > 100 µM

N=C(CC(O)c1cc2c(F)cc(F)cc2c2cc(C(F)(F)F)ccc12)Nc1ccc(N2CCC(F)(F)CC2)cc1 (stereo not drawn)
IC50 (HepG2; neutral red; 24 h): 53.8 µM

CN(C)C(=O)c1sc2nc(-c3ccccc3)ccc2c1N
IC50 (HepG2; 72 h): > 100 µM

Cc1cccc(F)c1NC(=N)CC(O)c1cc2c(F)cc(F)cc2c2cc(C(F)(F)F)ccc12 (stereo not drawn)
IC50 (HepG2; neutral red; 24 h): 22.8 µM

O=C1[O][Pt]2([NH][C@@H]3CCCC[C@H]3[NH]2)[O]C1=O
IC50 (THLE3; imaging; 72 h): 32.2 µM

O=C(Nc1ccc(Cl)cc1)Nc1cccc(-c2cn(Cc3ccc(Br)cc3)nn2)c1
viability (Huh-7; CCK-8; 50 µM; 48 h): 60.5%
